Measured values taken from ChEMBL document CHEMBL1781898, “Orally active achiral N-hydroxyformamide inhibitors of ADAM-TS4 (aggrecanase-1) and ADAM-TS5 (aggrecanase-2) for the treatment of osteoarthritis” (Bioorg Med Chem Lett, 2011).
pIC50: −log10 of the molar value.

How the values were obtained:
[1] = target: T1, A disintegrin and metalloproteinase with thrombospondin motifs 4 (Homo sapiens, UniProt O75173); experiment: Inhibition of ADAMTS-4 assessed as substrate cleavage after 16 hrs by fluorescence assay
T1 sequence (O75173 whole entry): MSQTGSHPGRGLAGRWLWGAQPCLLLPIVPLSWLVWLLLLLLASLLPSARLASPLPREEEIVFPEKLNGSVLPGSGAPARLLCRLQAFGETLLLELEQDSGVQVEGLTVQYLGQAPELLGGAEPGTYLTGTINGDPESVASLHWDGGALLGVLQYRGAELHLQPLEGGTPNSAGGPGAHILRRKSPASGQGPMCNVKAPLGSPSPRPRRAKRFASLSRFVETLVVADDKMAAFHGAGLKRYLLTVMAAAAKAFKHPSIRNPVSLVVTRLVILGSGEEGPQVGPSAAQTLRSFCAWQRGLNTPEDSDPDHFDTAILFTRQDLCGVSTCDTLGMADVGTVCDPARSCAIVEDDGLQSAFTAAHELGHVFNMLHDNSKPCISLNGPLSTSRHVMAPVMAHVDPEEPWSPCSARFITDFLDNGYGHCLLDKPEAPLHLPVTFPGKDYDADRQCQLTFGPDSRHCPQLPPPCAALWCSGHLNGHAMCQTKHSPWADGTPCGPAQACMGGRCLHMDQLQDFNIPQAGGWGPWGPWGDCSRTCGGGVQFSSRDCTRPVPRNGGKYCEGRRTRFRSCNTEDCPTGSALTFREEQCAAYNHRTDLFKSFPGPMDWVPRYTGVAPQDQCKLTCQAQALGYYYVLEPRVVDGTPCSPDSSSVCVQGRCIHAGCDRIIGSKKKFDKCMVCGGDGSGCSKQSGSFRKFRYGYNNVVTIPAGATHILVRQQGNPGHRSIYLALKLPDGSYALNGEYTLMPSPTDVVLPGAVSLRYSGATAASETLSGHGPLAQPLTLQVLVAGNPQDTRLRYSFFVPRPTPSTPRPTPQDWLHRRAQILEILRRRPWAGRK
In short: (§1)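 Enzyme inhibition IC50s derived from at least six measurements, standard errors normally <5% within an assay; a standard compound run to keep assay-to-assay variability within twofold.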

[2] = target: T2, A disintegrin and metalloproteinase with thrombospondin motifs 5 (Homo sapiens, UniProt Q9UNA0); experiment: Inhibition of ADAMTS-5 assessed as substrate cleavage after 16 hrs by fluorescence assay; in short: as §1
T2 sequence (Q9UNA0 whole entry): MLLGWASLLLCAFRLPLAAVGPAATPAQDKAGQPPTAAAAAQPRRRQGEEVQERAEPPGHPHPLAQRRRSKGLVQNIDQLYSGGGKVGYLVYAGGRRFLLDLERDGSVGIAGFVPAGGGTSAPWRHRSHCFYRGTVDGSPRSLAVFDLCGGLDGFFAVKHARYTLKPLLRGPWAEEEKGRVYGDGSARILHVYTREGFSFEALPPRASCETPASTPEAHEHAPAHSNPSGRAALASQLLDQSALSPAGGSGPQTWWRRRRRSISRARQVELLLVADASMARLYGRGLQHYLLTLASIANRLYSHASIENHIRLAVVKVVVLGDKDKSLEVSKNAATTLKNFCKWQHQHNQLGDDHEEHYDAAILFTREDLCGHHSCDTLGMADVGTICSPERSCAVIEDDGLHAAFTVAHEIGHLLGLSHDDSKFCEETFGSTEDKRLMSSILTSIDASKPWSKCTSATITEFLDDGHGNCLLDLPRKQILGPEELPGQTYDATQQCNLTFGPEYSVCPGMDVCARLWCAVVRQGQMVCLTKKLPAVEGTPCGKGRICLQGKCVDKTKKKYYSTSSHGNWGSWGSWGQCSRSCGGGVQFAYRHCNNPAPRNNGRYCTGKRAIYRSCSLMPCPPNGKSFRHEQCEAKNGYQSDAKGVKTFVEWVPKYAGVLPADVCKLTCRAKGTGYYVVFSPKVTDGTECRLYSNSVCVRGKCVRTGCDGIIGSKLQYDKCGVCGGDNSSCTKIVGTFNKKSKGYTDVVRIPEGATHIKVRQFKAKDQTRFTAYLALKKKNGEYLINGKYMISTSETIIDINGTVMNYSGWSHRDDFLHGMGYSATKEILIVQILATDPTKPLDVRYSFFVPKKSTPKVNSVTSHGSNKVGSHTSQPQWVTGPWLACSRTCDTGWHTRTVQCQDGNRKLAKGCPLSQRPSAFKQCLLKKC

[3] = target: T3, Collagenase 3 (Homo sapiens, UniProt P45452); experiment: Inhibition of recombinant human MMP-13 assessed as substrate cleavage after 20 hrs by fluorescence assay; in short: as §1
[4] = target: Matrix metalloproteinase-14 (Homo sapiens, UniProt P50281); experiment: Inhibition of recombinant human MMP-14 assessed as substrate cleavage after 20 hrs by fluorescence assay; in short: as §1
[5] = target: T4, Interstitial collagenase (Homo sapiens, UniProt P03956); experiment: Inhibition of recombinant human MMP-1 assessed as substrate cleavage after 20 hrs by fluorescence assay; in short: as §1
T4 sequence (P03956 whole entry): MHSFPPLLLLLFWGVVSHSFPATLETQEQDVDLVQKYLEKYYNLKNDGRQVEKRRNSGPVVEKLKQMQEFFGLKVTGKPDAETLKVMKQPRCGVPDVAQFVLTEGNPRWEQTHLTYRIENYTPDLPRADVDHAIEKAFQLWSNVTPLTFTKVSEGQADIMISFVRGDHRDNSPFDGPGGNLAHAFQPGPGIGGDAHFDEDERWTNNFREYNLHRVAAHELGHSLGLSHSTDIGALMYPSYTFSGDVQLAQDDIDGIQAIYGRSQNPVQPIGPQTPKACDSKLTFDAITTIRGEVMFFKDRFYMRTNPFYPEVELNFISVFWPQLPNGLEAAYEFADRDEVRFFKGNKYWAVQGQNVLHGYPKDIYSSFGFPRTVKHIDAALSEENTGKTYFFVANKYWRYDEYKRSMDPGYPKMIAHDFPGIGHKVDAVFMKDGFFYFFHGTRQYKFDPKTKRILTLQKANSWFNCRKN

[6] = target: Cytochrome P450 3A4 (Homo sapiens, UniProt P08684); experiment: Inhibition of CYP3A4; format: ADME
Chain of Cytochrome P450 3A4 (P08684 whole entry, canonical isoform): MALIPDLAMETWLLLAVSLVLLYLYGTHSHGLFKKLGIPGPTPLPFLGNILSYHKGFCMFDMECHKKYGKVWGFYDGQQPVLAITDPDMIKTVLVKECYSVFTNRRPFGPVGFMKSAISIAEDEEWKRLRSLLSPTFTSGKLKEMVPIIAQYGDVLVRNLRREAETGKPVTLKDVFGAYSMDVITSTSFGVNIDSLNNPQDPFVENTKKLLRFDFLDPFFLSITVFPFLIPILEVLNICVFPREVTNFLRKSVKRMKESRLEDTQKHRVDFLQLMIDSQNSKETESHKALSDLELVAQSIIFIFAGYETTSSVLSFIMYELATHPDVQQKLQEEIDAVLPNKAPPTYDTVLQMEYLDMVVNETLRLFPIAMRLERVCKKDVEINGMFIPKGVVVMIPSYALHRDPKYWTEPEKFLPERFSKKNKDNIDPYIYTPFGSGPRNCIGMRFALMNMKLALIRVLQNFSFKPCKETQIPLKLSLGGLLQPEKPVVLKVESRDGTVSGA
In short: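 Inhibition of cytochrome P450 isoforms 1A2, 2C9, 2C19, 2D6 and 3A4, reported as pIC50.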

[7] = target: 72 kDa type IV collagenase (Homo sapiens, UniProt P08253); experiment: Inhibition of recombinant human MMP-2 assessed as substrate cleavage after 20 hrs by fluorescence assay; in short: as §1
Chain of 72 kDa type IV collagenase (P08253 whole entry): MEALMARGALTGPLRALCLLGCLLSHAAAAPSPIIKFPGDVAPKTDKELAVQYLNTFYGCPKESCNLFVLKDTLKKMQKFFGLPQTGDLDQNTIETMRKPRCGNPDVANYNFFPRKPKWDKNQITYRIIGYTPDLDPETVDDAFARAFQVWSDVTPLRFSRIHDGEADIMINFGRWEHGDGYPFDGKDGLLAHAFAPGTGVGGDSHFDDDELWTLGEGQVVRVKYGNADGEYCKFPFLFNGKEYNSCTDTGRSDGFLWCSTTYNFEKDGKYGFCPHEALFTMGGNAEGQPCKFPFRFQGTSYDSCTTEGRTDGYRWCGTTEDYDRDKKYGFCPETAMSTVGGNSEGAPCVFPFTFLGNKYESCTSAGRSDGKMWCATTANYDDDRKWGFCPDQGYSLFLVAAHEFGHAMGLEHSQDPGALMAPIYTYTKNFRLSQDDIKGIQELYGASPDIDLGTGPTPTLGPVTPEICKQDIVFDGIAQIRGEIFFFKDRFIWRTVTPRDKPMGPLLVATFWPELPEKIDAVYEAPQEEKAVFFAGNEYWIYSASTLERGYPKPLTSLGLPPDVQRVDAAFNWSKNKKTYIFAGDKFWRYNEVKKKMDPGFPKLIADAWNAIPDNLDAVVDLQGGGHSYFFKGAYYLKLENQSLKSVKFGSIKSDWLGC

[8] = target: Matrix metalloproteinase-9 (Homo sapiens, UniProt P14780); experiment: Inhibition of recombinant human MMP-9 assessed as substrate cleavage after 20 hrs by fluorescence assay; in short: as §1
Chain of Matrix metalloproteinase-9 (P14780 whole entry): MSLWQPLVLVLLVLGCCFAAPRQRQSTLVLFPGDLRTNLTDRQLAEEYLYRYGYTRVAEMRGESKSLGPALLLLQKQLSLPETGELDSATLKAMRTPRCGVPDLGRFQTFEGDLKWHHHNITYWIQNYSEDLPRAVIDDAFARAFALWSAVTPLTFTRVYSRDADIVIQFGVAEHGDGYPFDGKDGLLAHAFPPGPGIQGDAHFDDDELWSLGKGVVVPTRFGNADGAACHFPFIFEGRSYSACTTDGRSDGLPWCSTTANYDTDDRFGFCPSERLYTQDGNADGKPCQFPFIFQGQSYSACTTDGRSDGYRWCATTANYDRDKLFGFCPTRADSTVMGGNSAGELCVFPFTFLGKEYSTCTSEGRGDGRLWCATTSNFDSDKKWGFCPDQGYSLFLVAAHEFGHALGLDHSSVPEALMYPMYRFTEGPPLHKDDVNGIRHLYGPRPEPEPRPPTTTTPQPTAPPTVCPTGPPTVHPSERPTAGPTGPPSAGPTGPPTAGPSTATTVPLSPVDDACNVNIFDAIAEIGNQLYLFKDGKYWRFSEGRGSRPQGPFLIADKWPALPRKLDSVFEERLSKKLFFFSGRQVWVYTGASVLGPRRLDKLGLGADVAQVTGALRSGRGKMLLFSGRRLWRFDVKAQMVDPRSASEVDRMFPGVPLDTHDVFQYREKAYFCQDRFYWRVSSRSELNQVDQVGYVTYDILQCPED

[9] = Intrinsic clearance in human liver microsomes; format: ADME, Microsome
In short: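 Human liver microsome metabolism; intrinsic clearance expressed as μL/min/mg, reported as mean of eight separate experiments.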

[10] = Clearance in rat at 2 mg/kg, iv; format: ADME, organism-based; parameters: dose 2 mg/kg, route intravenous; settings: in vivo
In short: (§2)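 Rat iv PK: 2 mg/kg iv, n = 2 animals; clearance, half-life and Vdss determined.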

[11] = Volume of distribution at steady state in rat at 2 mg/kg, iv; format: ADME, organism-based; parameters: dose 2 mg/kg, route intravenous; settings: in vivo, read-out: Vdss; in short: as §2
[12] = Half life in rat at 2 mg/kg, iv; format: ADME, organism-based; parameters: dose 2 mg/kg, route intravenous; settings: in vivo; in short: as §2
[13] = target: T3, Collagenase 3; experiment: Inhibition of recombinant human MMP-13 assessed as substrate cleavage at 15 uM after 20 hrs by fluorescence assay

| Compound | pIC50 [1] | pIC50 [2] | pIC50 [3] | pIC50 [4] | pIC50 [5] | pIC50 [6] | pIC50 [7] | pIC50 [8] | microsomal CLint [9] | clearance [10] | Vd [11] | half-life [12] | inhibition [13] |
| --- | --- | --- | --- | --- | --- | --- | --- | --- | --- | --- | --- | --- | --- |
| Cc1noc(C)c1CCC1CCN(S(=O)(=O)CC2(N(O)C=O)CCN(C)CC2)CC1 | 7.72 | 5.92 | < 5.00 | < 5.00 | < 5.00 | < 5.00 | < 5.00 | < 5.00 | < 2 µL/min/mg |  |  |  |  |
| Cc1cc(F)ccc1CCC1CCN(S(=O)(=O)CC2(N(O)C=O)CCOCC2)CC1 | 8.35 | 7.16 | 6.03 | 5.51 | < 5.00 |  | 5.89 | 5.51 | < 2 µL/min/mg | 15 mL/min/kg | 2 L/kg |  |  |
| Cc1noc(C)c1CCC1CCN(S(=O)(=O)CC2(N(O)C=O)CCC(F)(F)CC2)CC1 | 7.70 | 6.39 | < 5.00 | < 5.00 | < 5.00 | < 5.00 | < 5.00 | < 5.00 | 13 µL/min/mg |  |  |  |  |
| Cc1noc(C)c1CCC1CCN(S(=O)(=O)CC2(N(O)C=O)CCOC(C)(C)C2)CC1 (stereo not drawn) | 8.01 | 6.60 | < 5.00 | < 5.00 | < 5.00 | < 5.00 | < 5.00 | < 5.00 | 12 µL/min/mg |  |  |  |  |
| Cc1cc(CCC2CCN(S(=O)(=O)CC3(N(O)C=O)CCOCC3)CC2)c(C)cn1 | 7.74 | 5.47 | 4.34 | < 4.00 | < 5.00 |  | 4.21 | < 4.00 | 4.3 µL/min/mg | 20 mL/min/kg | 2 L/kg | 4 h |  |
| Cc1noc(C)c1CCC1CCN(S(=O)(=O)CC2(N(O)C=O)CCN(C(=O)C3CCC3)CC2)CC1 | 8.00 | 6.57 | < 5.00 | < 5.00 | < 5.00 | < 5.00 | < 5.00 | < 5.00 | 65 µL/min/mg |  |  |  |  |
| O=CN(O)C1(CS(=O)(=O)N2CCN(c3ccc(F)cc3)CC2)CCOCC1 | 7.68 |  |  |  |  | < 5.00 |  |  |  |  |  |  | 97% |
| Cc1nsc(C)c1CCC1CCN(S(=O)(=O)CC2(N(O)C=O)CCOCC2)CC1 | 7.89 | 6.35 | < 5.00 | < 5.00 | < 5.00 |  | < 5.00 | < 5.00 | 8.5 µL/min/mg | 18 mL/min/kg | 2 L/kg | 6.3 h |  |
| Cc1noc(C)c1CCC1CCN(S(=O)(=O)CC2(N(O)C=O)CCS(=O)(=O)CC2)CC1 | 7.80 | 6.57 | < 5.00 | < 5.00 | < 5.00 | < 5.00 | < 5.00 | < 5.00 | 4.9 µL/min/mg |  |  |  |  |
| O=CN(O)C1(CS(=O)(=O)N2CCN(c3ccc(F)cc3)CC2)CCC1 | 7.04 |  |  |  |  | 5.72 |  |  |  |  |  |  | 81% |
